High-throughput results as filed in PubChem BioAssay.
Hsp90 block: displaces geldanamycin probe from tumor Hsp90; P07900; NCI-N417 lysate Hsp90, Cy3B-geldanamycin FP displacement; inhibition, % at 30 µM; 64,000 tested, 0.35% active;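 active = inhibition above 50%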;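 also: 0% = tracer plus lysate wells and 100% = tracer alone without lysate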
Ecoli WT expand: blocks growth of wild type E. coli BW25113 | 98,000 tested, 0.15% active | growth inhibition, % at 100 µM | OD600 absorbance;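 active = growth inhibition above about 50% at one test dose, limit read from the data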;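 also: growth measured after 20 h incubation at 37 °C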
M1 antag: M1 muscarinic receptor (rat) antagonism. CHO-M1 cells, Fluo-4 calcium, ACh EC80 antagonist mode; stronger effect = lower value. AID 628. P08482. B-score at 10 µM. 64,000 tested, 3.4% active;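 active = calcium fluorescence response, raw or row-and-column corrected B-score, differing from the plate sample mean either way at a set confidence level, mostly lower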
Target sequence (P08482 whole entry, looked up): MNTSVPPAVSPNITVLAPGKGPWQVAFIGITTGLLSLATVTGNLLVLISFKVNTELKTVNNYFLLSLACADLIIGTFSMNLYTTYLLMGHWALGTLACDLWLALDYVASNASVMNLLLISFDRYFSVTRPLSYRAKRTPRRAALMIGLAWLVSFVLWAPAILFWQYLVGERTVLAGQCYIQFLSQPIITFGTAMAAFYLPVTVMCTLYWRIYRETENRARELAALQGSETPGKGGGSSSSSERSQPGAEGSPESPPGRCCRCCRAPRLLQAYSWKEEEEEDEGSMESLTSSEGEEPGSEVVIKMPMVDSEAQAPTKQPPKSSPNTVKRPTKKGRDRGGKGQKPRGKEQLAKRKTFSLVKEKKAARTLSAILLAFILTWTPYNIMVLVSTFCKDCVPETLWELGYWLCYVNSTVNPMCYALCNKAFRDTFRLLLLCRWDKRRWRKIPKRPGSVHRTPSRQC
M1 ag: M1 muscarinic receptor agonism; CHO-M1 cells, Fluo-4 calcium fluorescence, agonist mode; stronger effect = higher value; B-score at 10 µM; 64,000 tested, 3% active; AID 626;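 active = fluorescence rise, raw or as B-score row- and column-corrected plate score, outside the 99.7% band of its plate's samples, either direction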
tolC growth inh: blocks growth of E. coli BW25113 tolC mutant | 65,000 tested, 2.2% active | AID 573 | OD615 | growth inhibition, % at 10 µM (by protocol);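 active = growth inhibition at or above a cutoff equal to the mean over every tested compound plus 3 SD, cut at about 60% in these data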;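 also: growth measured after 20 h incubation at 37 °C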
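Test system: tolC-deleted E. coli BW25113 | Medium: LB with kanamycin 50 µg/mL | Compound dosing: Single concentration, 10 µM final per compound | Schedule: 37 °C, 20 h exposure | Measured by: OD at 615 nm | Evaluation: Percent growth inhibition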
BAP1 inh: blocks human BAP1 ubiquitin-AMC hydrolysis; Q92560; recombinant BAP1, Ub-AMC hydrolysis fluorescence kinetic; stronger effect = lower value; calls only at 20 µM; 72,000 tested, 0.48% active;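 active = activity remaining at or below 50% of control, provided the compound also passes the data quality filters; inactive = the rest, including low values that fail the filters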;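 also: 100% = DMSO wells rate and 0% = substrate alone blank rate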
M1 antag conf: confirmation of rat M1 muscarinic receptor antagonists; shares compounds with M1 antag; calcium response (max-min fluorescence) at 10 µM; 1,700 tested, 43% active; CHO-M1 cells, Fluo-4 calcium, ACh EC80 antagonism; stronger effect = lower value;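 active = calcium response below the same-plate mean of wells given acetylcholine alone at its 80%-effect dose, minus 3 SD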;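 also: raw fluorescence intensity difference in arbitrary instrument units and not normalized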
mGluR4 antag: mGluR4 (human) activity, M1 antagonist secondary assay. CHO-mGluR4 calcium flux, Fluo-4 fluorescence, glutamate EC80; stronger effect = lower value. shares compounds with M1 antag. 1,700 tested, 0.9% active. AID 678. fluorescence response (max-min) at 10 µM;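 active = fluorescence response below the plate's average for near-maximal glutamate wells, less 3 SD of those wells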;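 also: raw unnormalized fluorescence span taken in the window right after glutamate addition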
* hit, by the source's call; i = inactive; · = not tested or not shown. An excerpt weighted towards active compounds, which were near 5.1% of everything screened.

SMILES | Hsp90 block | Ecoli WT expand | M1 antag | M1 ag | tolC growth inh | BAP1 inh | M1 antag conf | mGluR4 antag
N#CC1=C(N)NC(SCC(=O)c2ccc(Cl)cc2)=C(C#N)C12CCCC2 | · | -1 | · | · | · | · | · | ·
COc1ccc(-c2nc(-c3ccccc3OC)no2)cc1OC | -5 | 5 | -1.3 | 1.4 | 22 | i | · | ·
Cc1ccc(-c2cn(S(=O)(=O)c3cccc4nsnc34)nc2N)cc1 | -3 | -15 | 0.092 | 0.44 | 53 | i | · | ·
CCN(CC)CCCn1c(C)cc2c(c1=O)C(c1cc(OC)c(OC)cc1OC)C(C#N)=C(N)O2 (stereo not given) | -2 | 4 | -11* | -0.41 | -7 | i | 279* | 253
O=S(=O)(N=Cc1ccccc1)c1cccs1 | · | · | · | · | · | i | · | ·
N#CCSc1nc2c(cc1C#N)CCCCCC2 | -3 | -6 | -5.3* | 0.062 | 4 | i | 205* | 259
O=C(CCN1C(=O)c2ccccc2C1=O)Nc1ccccc1F | · | · | · | · | · | i | · | ·
CCC(=O)Nc1cc(Cl)ccc1N1CCN(C(=O)CC)CC1 | 3 | 2 | -4.9* | 0.01 | -8 | i | 692 | 294
CCCCN(CC)CCNc1c(N2CCN(C(=O)OCC)CC2)c(=O)c1=O | -4 | 5 | -2.1* | -0.0065 | -10 | i | 608 | 234
CCc1nnc(NC(=O)c2ccncc2)s1 | -1 | -13 | 0.063 | 0.46 | -13 | i | · | ·
Cc1cccc(CS(=O)(=O)Cc2ccc(C(=O)NCc3cccnc3)o2)c1 | -5 | -3 | -18* | -0.008 | -23 | i | 625 | 245
Cc1cc(NC(=O)Cn2nnc3sc4c(c3c2=O)CCCC4)no1 | -4 | -8 | -5* | -0.74 | -3 | i | 549 | 248
CCOc1ccc(-c2nnc3ccc(SCc4ccc(C(=O)OC)o4)nn23)cc1 | 1 | -1 | -4* | 0.046 | 49 | i | 520* | 227
COc1ccc(S(=O)(=O)N(Cc2ccc(OC)c(OC)c2)Cc2ccco2)cc1 | -2 | -13 | -0.062 | -0.031 | 42 | i | · | ·
CC(C)CC(=O)N1CCN(S(C)(=O)=O)CC1 | -4 | -5 | -3.6* | -0.12 | -12 | i | 594 | 238
COc1ccc(CCN2C(=O)CC(C(=O)Nc3ccccc3OC)SC2=Nc2ccc(F)cc2)cc1 (stereo not given) | · | · | · | · | · | i | · | ·
CN1CCN(c2ccc(NC(=O)c3cccc(OCc4ccccc4)c3)cc2)CC1 | 8 | -8 | -5.3* | -0.55 | 8 | i | 304* | 245
CC1CN(S(=O)(=O)c2cccc(C(=O)Nc3ccccc3)c2)CC(C)O1 (stereo not given) | · | · | · | · | · | i | · | ·
O=C(CCC1CCCC1)N1CCN(C(=O)c2ccco2)CC1 | -2 | -6 | -3* | 0.14 | 1 | i | 654 | 237
CCOCCCNC(=O)NC12CC3CC(CC(C3)C1)C2 | -2 | 1 | -5.1* | 0.46 | -12 | i | 591 | 266
c1ccc2c(-c3nc(-c4ccncc4)no3)cccc2c1 | -5 | 0 | 0.0017 | -0.11 | 4 | i | · | ·
Cc1cc2c(c(=O)n1CCN(C)C)C(c1ccncc1)C(C#N)=C(N)O2 (stereo not given) | -4 | -3 | -2.9* | 0.089 | -17 | i | 675 | 252
CCn1c(SCC(=O)Nc2c(C)n(C)n(-c3ccccc3)c2=O)nnc1-c1cccc(C)c1 | 1 | 2 | -1.9* | 2.5 | -2 | i | 575 | 196
Cc1cccn2c(=O)c3cc(C(=O)NC4CCCC4)c(=N)n(C4CCCC4)c3nc12 | 0 | 12 | -4.8* | -0.098 | 12 | · | 367* | 258
CCCCS/C(=C(/C#N)C(N)=O)c1cc2c([nH]1)CCCC2 | -3 | 4 | -6* | 0.18 | 39 | i | 140* | 267
SMILES | Hsp90 block | Ecoli WT expand | M1 antag | M1 ag | tolC growth inh | BAP1 inh | M1 antag conf | mGluR4 antag
CSc1ccc(-c2nnn(Cc3ccc(C)cc3)n2)cc1 | · | -1 | -5.4* | 1.4 | 36 | · | 617 | 244
O=S(=O)(c1ccc(S(=O)(=O)N(Cc2cccs2)CC2CCCO2)cc1)N1CCCCC1 (stereo not given) | 1 | -14 | 0.00065 | 1.3 | 38 | i | · | ·
COc1ccc(CNC(N)=O)cc1OC | · | -13 | · | · | · | · | · | ·
COc1ccccc1C(=O)Nn1c(C2CCC2)nc2ccccc2c1=O | 0 | 3 | -3.3* | 0.71 | -2 | i | 519 | 180
COc1ccc(C(=O)OCn2nnc3ccccc3c2=O)cc1OC | -2 | -4 | 0.39 | -0.15 | -2 | i | · | ·
O=C(Nc1ccc(-c2nc3ncccc3o2)cc1)c1ccc(-c2cccc([N+](=O)[O-])c2)o1 | · | · | · | · | · | i | · | ·
O=C(c1ccc(CNS(=O)(=O)c2ccccc2)cc1)N1CCN(c2ccccn2)CC1 | -5 | 6 | -0.31 | -0.69 | -8 | i | · | ·
O=S1(=O)CC=C(CSc2nc3ccccc3[nH]2)C1 | 0 | 9 | -2.3* | 0.056 | -28 | i | 566 | 201
Cn1cnnc1SCc1ccc(C(=O)n2ncc(C#N)c2N)cc1 | 0 | -1 | -3.6* | 1.5 | -13 | i | 606 | 230
O=C(c1c[nH]c2ccccc12)C(O)C(c1ccccc1)N1CCOCC1 (stereo not given) | -14 | 5 | 0.3 | -0.19 | -2 | i | · | ·
COc1ccc(S(=O)(=O)N(CC(=O)O)Cc2ccccc2)cc1OC | -1 | 5 | -18* | -1.4 | 1 | i | 643 | 197
Cc1ccc(N2C(=O)C3C4c5ccccc5C(C)(c5ccccc54)C3C2=O)c([N+](=O)[O-])c1 (stereo not given) | · | · | · | · | · | i | · | ·
Cc1ccc(NC(=O)NC(=O)N(c2ccc(Cl)cc2)S(C)(=O)=O)cc1 | · | · | · | · | · | i | · | ·
CC(=O)c1c(C)oc2c(Cl)cc(NS(=O)(=O)c3ccc4ccccc4c3)cc12 | · | · | · | · | · | i | · | ·
O=C1c2ccccc2S(=O)(=O)N1Cc1nc2ccccc2s1 | -6 | -14 | -0.13 | -1.1 | 5 | i | · | ·
NS(=O)(=O)c1ccc(NC(=O)C2CC=CCC2C(=O)N2CCCCC2)cc1 (stereo not given) | · | · | · | · | · | i | · | ·
COC(=O)c1ccccc1NC(=O)NCc1ccc2c(c1)OCO2 | 0 | -3 | 1.1 | 0.74 | 5 | i | · | ·
CC(C)OCCCNC(=O)c1cc2c(s1)CS(=O)(=O)C2 | -5 | 3 | -4.6* | -0.0011 | -13 | i | 625 | 239
CCn1c(CNC(=O)c2ccco2)nnc1SCC(=O)Nc1cc(C(F)(F)F)ccc1Cl | -2 | 3 | -1.2* | 0.26 | 4 | · | 659 | 184
CCN1CCN(c2cc(C)c3cc(NC(=O)c4ccc5c(c4)OCO5)ccc3n2)CC1 | 3 | -4 | -2.6* | -0.036 | 4 | i | 502* | 214
COc1ccc(S(=O)(=O)Nc2c(C)n(C)n(-c3ccccc3)c2=O)cc1[N+](=O)[O-] | · | · | · | · | · | i | · | ·
